Data on 36 compounds can be found in ChEMBL document CHEMBL4715779, “In vivo effective dibenzo[b,d]furan-1-yl-thiazoles as novel PDE-4 inhibitors” (Bioorg Med Chem, 2016).

Assay [1] deals with T1, 3',5'-cyclic-AMP phosphodiesterase 4B (Homo sapiens, UniProt Q07343). The experiment in a line: Inhibition of human PDE4B using [3H]cAMP as substrate at 100 nM incubated for 5 mins followed by substrate addition and measured after 10 mins by scintillation proximity assay relative to control. As to conditions: time 15.0 min. In outline: (§1)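 Purified human PDE-4B2 in 50 mM Tris pH 7.4, 8.3 mM Mg2+, 1% DMSO final, enzyme converting 10–20% of substrate; 5 min pre-incubation at 37 °C, then 0.5 µM cAMP with ~50,000 cpm [3H]-cAMP for 10 min; stopped with yttrium silicate SPA beads containing 18 mM ZnSO4, read after >30 min settling. Background = no enzyme; IC50 from 8–10-point 4-parameter fit.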
T1 sequence (Q07343 whole entry): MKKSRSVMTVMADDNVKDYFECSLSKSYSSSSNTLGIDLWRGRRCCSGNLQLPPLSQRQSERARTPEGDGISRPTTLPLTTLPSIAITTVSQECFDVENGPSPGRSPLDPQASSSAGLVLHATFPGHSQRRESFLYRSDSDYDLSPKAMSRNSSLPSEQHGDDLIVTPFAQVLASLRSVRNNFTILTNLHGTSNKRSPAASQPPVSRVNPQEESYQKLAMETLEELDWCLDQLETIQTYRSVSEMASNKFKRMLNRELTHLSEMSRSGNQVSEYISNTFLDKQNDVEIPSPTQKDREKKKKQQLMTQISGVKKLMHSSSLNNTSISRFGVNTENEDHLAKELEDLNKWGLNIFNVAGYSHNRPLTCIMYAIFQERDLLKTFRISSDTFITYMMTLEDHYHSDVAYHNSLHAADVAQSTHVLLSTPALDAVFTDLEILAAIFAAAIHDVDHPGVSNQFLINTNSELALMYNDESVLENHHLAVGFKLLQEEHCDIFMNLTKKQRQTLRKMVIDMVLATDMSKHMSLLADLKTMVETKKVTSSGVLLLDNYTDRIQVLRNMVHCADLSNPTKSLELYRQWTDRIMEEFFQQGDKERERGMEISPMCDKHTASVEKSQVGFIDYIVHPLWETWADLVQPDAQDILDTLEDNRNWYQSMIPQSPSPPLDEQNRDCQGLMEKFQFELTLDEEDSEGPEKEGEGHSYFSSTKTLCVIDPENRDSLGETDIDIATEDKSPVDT
A general note: Scintillation proximity formats need no separation of bound from free tracer.

Assay [2] addresses T1, 3',5'-cyclic-AMP phosphodiesterase 4B. Nature of the assay: Inhibition of human PDE4B using [3H]CAMP as substrate at 1000 nM incubated for 5 mins followed by substrate addition and measured after 10 mins by scintillation proximity assay relative to control. As to conditions: time 15.0 min. In outline:
as §1

In assay [3] the test system is PBMC. Nature of the assay: Inhibition of PDE-4 in human PBMC assessed as LPS-induced TNFalpha production at 1000 nM incubated for 15 mins followed by LPS stimulation and measured after 18 hrs by ELISA relative to control. As to conditions: time 1095.0 min. In outline:
(§2)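 PBMC isolated from healthy volunteers' blood in cell preparation tubes, suspended in RPMI; 0.5 million cells/well pre-incubated with compound 15 min at 37 °C, then stimulated with E. coli LPS (B4) 1 µg/mL for 18 h at 37 °C, 5% CO2; medium TNF-α measured by ELISA.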
For orientation: In an ELISA, binding on a coated surface is turned into a signal by an enzyme label.

Assay [4] deals with PBMC. The experiment in a line: Inhibition of PDE-4 in human PBMC assessed as LPS-induced TNFalpha production at 100 nM incubated for 15 mins followed by LPS stimulation and measured after 18 hrs by ELISA relative to control. As to conditions: time 1095.0 min. In short, it runs like this: as §2
Assay [5] deals with T1, 3',5'-cyclic-AMP phosphodiesterase 4B. The experiment in a line: Inhibition of human PDE4B using [3H]cAMP as substrate incubated for 5 mins followed by substrate addition and measured after 10 mins by scintillation proximity assay. In outline:
as §1

A short description of assay [6]: Inhibition of PDE-4 in human PBMC assessed as LPS-induced TNFalpha production incubated for 15 mins followed by LPS stimulation and measured after 18 hrs by ELISA relative to control. In short, it runs like this: as §2
Assay [7] deals with Mus musculus. The experiment in a line: Antiinflammatory activity in Swiss albino mouse model of LPS-induced sepsis assessed as reduction in TNFalpha production at 10 mg/kg, po administered 30 mins before LPS stimulation and measured after 90 min by ELISA relative to control. The assay is classed as functional. As to conditions: 2 h, time 120 min. In short, it runs like this: (§3)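 Female Swiss albino mice fasted 20 h with water, dosed orally in 0.5% Tween 80/0.25% CMC sodium; vehicle-only controls. 500 µg E. coli LPS (B4) in PBS i.p. 30 min later; retro-orbital bleed 90 min post-LPS, blood held overnight at 4 °C, serum TNF-α by mouse ELISA; % inhibition.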

Assay [8] deals with Rattus norvegicus. The experiment in a line: Antiinflammatory activity in Sprague-Dawley rat model of LPS-induced COPD and asthma assessed as reduction in neutrophil influx in BALF at 10 mg/kg, po administered 30 mins before LPS stimulation and measured after 6 hrs relative to control. As to conditions: time 6.5 hrs. In kind it is functional.
The test system of assay [9] is Rattus norvegicus. Nature of the assay: Antiinflammatory activity in Sprague-Dawley rat model of LPS-induced COPD and asthma assessed as reduction in neutrophil influx in BALF at 5 mg/kg, po administered 30 mins before LPS stimulation and measured after 6 hrs relative to control. As to conditions: time 6.5 hrs. In kind it is functional.
Assay [10] deals with Mus musculus. The experiment in a line: Antiinflammatory activity in Swiss albino mouse model of LPS-induced sepsis assessed as reduction in TNFalpha production at 1 mg/kg, po administered 30 mins before LPS stimulation and measured after 90 min by ELISA relative to control. The assay is classed as functional. As to conditions: 2 h, time 120 min. In short, it runs like this:
as §3

Assay [11] has as its system Mus musculus. The experiment in a line: Antiinflammatory activity in Swiss albino mouse model of LPS-induced sepsis assessed as reduction in TNFalpha production at 3 mg/kg, po administered 30 mins before LPS stimulation and measured after 90 min by ELISA relative to control. In kind it is functional. As to conditions: 2 h, time 120 min. In outline:
as §3

Assay [12] concerns Rattus norvegicus. The experiment in a line: Antiinflammatory activity in Sprague-Dawley rat model of LPS-induced COPD and asthma assessed as reduction in total cell count in BALF at 10 mg/kg, po administered 30 mins before LPS stimulation and measured after 6 hrs relative to control. As to conditions: time 6.5 hrs. In kind it is functional.

Consider `COc1ccc(-c2nc(CCC(=O)Nc3c(Cl)cncc3Cl)cs2)c2c1oc1ccccc12`, for which the figures for the inhibition in [1] and in assay [2] were 8.9% and 38.5%, respectively.
For `COc1ccc(-c2nc(C(=O)NN3CCOCC3)cs2)c2c1oc1ccccc12`, the inhibition – broadly, the change of the read-out against control, counted positive when it falls – in [1] was 39.6%; in [3], 22%.
As to `COc1ccc(-c2nc(C(=O)Nc3c(Cl)cncc3Cl)c(C)s2)c2c1oc1ccccc12`, the results for the inhibition in [1], in assay [4] and in assay [3] were 11.1%, 0.9% and 9.9%, respectively.
On to `COc1ccc(-c2nc(C(=O)O)cs2)c2c1oc1ccccc12`, for which the inhibition was found to be 36% in assay [1] and 80.4% in assay [2].
Consider `COc1ccc(-c2nc(-c3ccc(C#N)cc3)cs2)c2c1oc1ccccc12`, for which the inhibition was 5.2% in assay [1] and 15.8% in assay [2].
On to `COc1ccc(-c2nc(C(=O)Nc3ccc(Cl)cc3)cs2)c2c1oc1ccccc12`, for which the inhibition in assay [1] worked out at 1.2%; in assay [2], 5.2%; in assay [4], 2.98%; in assay [3], 15.8%.
Take `COc1ccc(-c2nc(C(=O)Nc3c(Cl)cncc3Cl)cs2)c2c1oc1ccccc12`: the inhibition in assay [1] is 70.3%; in [2] it was 92%; in assay [3], 34.2%. Also, the figures for the IC50 in [5] and in [6] were 48.4 nM and 1750 nM, respectively. Further, the inhibition in vivo (in general, the share of the control response that was lost under treatment) at 10 mg/kg in [7] turned out to be 37.8%.
For `CONC(=O)c1nc(-c2ccc(OC(F)F)c3oc4ccc(NS(C)(=O)=O)cc4c23)sc1C`, the inhibition amounted to 81.2% in [1] and 35.4% in assay [4].
The like results for `O=C(c1csc(-c2ccc(OC(F)F)c3oc4ccc(C(F)(F)F)cc4c23)n1)N1CCC(O)CC1` were, in that order, 27.4% and 14%.
In the case of `COc1ccc(-c2nc(C(=O)NC3CCCC3)c(C)s2)c2c1oc1ccccc12`, the values for the inhibition in [1], in assay [4] and in assay [3] were 1.6%, 21.9% and 39.1%, respectively.
For the compound `CC(=O)Nc1ccc2oc3c(OC(F)F)ccc(-c4nc(C(=O)O)cs4)c3c2c1`, the inhibition in assay [1] turned out to be 56.5%; in assay [4], 15.5%.
Take `Cc1sc(-c2ccc(OC(F)F)c3oc4ccc(NS(C)(=O)=O)cc4c23)nc1C(=O)NC1CCC(O)CC1` (configuration not stated): the inhibition in assay [1] is 67.6%; in assay [4], 61.8%; in assay [3], 92.8%. Moreover, the IC50 (as a rule, the concentration needed to halve the response being measured) was 24.7 nM in assay [5] and 54.4 nM in assay [6]. Besides, in assay [8], the inhibition in vivo at 10 mg/kg stood at 19.3%.
As to `CONC(=O)c1csc(-c2ccc(OC(F)F)c3oc4ccccc4c23)n1`, the figures for the inhibition in assay [1] and in assay [4] were 35.7% and 8.5%, respectively. Besides, in assay [7], the inhibition in vivo at 10 mg/kg came to 40.7%.
For the compound `CS(=O)(=O)Nc1ccc2oc3c(OC(F)F)ccc(-c4nc(C(=O)Nc5c(Cl)cncc5Cl)cs4)c3c2c1`, the values for the inhibition in [1] and in assay [4] were 43.4% and 25.1%, respectively.
For `COc1ccc(-c2nc(CC(=O)Nc3c(Cl)cncc3Cl)cs2)c2c1oc1ccccc12`, the inhibition turned out to be 32.7% in [1] and 87.8% in [2].
The like results for `CCOC(=O)c1csc(-c2ccc(OC)c3oc4ccccc4c23)n1` were, in that order, 17.6% and 24.4%.
Turning to `COc1ccc(-c2nc(-c3cccc(C(=O)O)n3)cs2)c2c1oc1ccccc12`, the figures for the inhibition in [1] and in assay [2] were 18.2% and 26.4%, respectively.
Take `COc1ccc(-c2nc(C(N)=O)cs2)c2c1oc1ccccc12`: the inhibition in [1] turned out to be 15.4%; in assay [2], 43.8%; in assay [4] it was 35.5%; in [3], 69.8%. In addition, the IC50 in assay [6] is 386 nM.
Turning to `CCNC(=O)c1nc(-c2ccc(OC)c3oc4ccccc4c23)sc1C`, the inhibition in assay [1] came to 24.6%; in [4] it was 9.9%; in [3], 23.8%.
Consider `COc1ccc(-c2nc(C(=O)N3CCN(c4ccccn4)CC3)cs2)c2c1oc1ccccc12`, for which the results for the inhibition in assay [1] and in [2] were 21.9% and 52.9%, respectively.
The like results for `COc1ccc(-c2csc(-c3ccc(OC)c4oc5ccccc5c34)n2)cc1` were, in that order, 19.4% and 41.5%.
Regarding `CC(=O)Nc1ccc2oc3c(OC(F)F)ccc(-c4nc(C(=O)NC5CCC(O)CC5)cs4)c3c2c1` (configuration not stated), the inhibition in assay [1] is 69%; in assay [4], 83.4%; in assay [3], 91.9%. The values for the half-maximal inhibitory concentration (IC50) in [5] and in [6] were 40.4 nM and 39.6 nM, respectively. The inhibition in vivo at 10 mg/kg in assay [8] turned out to be 51.2%. Further, the inhibition in vivo at 5 mg/kg in assay [9] stood at 35.7%.
Regarding `COc1ccc(-c2nc(C(=O)NC3CCC(O)CC3)cs2)c2c1oc1ccccc12` (configuration not stated), the inhibition worked out at 71.8% in assay [1] and 63.2% in assay [4]. In addition, the values for the IC50 in assay [5] and in [6] were 49.5 nM and 37.7 nM, respectively. The inhibition in vivo at 10 mg/kg in assay [7] is 46.7%.
Turning to `O=C(NCC(F)(F)F)c1csc(-c2ccc(OC(F)F)c3oc4ccccc4c23)n1`, the inhibition in [4] came to 26.7%; in assay [3] it was 31.9%.
On to `COc1ccc(-c2nc(C(=O)N3CCN(c4ncccn4)CC3)cs2)c2c1oc1ccccc12`, for which the inhibition in [1] stood at 25.8%; in assay [2] it was 59.3%.
For `Cc1sc(-c2ccc(OC(F)F)c3oc4ccc(NS(C)(=O)=O)cc4c23)nc1C(=O)O`, the inhibition in assay [1] stood at 62.6%.
`O=C(Nc1c(Cl)cncc1Cl)c1csc(-c2ccc(OC(F)F)c3oc4ccccc4c23)n1`: the inhibition turned out to be 42.3% in assay [1], 88.6% in [2], 14.5% in assay [4] and 28.3% in assay [3]. Moreover, the figures for the IC50 in [5] and in [6] were 127 nM and 2210 nM, respectively.
In the case of `CCOc1cc([C@@H](CS(C)(=O)=O)N2C(=O)c3cccc(NC(C)=O)c3C2=O)ccc1OC`, the IC50 in [6] is 77 nM.
Regarding `COc1ccc(-c2nc(C(=O)NC3CCC(O)CC3)c(C)s2)c2c1oc1ccccc12` (configuration not stated), the inhibition turned out to be 62.6% in assay [1], 82.7% in assay [4] and 103% in [3]. Further, the IC50 was 43.8 nM in assay [5] and 27.7 nM in assay [6].
In the case of `CS(=O)(=O)Nc1ccc2oc3c(OC(F)F)ccc(C(=O)Nc4c(Cl)cncc4Cl)c3c2c1` [OGLEMILAST], the inhibition in vivo at 10 mg/kg in assay [7] is 72.5%. In addition, the inhibition in vivo at 1 mg/kg in assay [10] turned out to be 53.9%.
Consider `CS(=O)(=O)Nc1ccc2oc3c(OC(F)F)ccc(-c4nc(C(=O)NC5CCC(O)CC5)cs4)c3c2c1` (configuration not stated), for which the inhibition in assay [1] turned out to be 67%; in assay [4], 78.6%; in assay [3], 97.8%. In addition, the IC50 in assay [5] came to 31.4 nM; in assay [6] it was 18.4 nM.
`COc1ccc(-c2nc(C(=O)Nc3ccccc3)cs2)c2c1oc1ccccc12`: the inhibition in assay [1] is 2.4%; in assay [2] it was 7.4%.
`O=C(O)c1csc(-c2ccc(OC(F)F)c3oc4ccc(C(F)(F)F)cc4c23)n1`: the figures for the inhibition in [1] and in [4] were 59.3% and 4.2%, respectively.
Consider `O=C(NC1CCC(O)CC1)c1csc(-c2ccc(OC(F)F)c3oc4ccc(C(F)(F)F)cc4c23)n1` (configuration not stated), for which the figures for the inhibition in assay [1] and in [4] were 51.5% and 17.2%, respectively.
Turning to `O=C(Nc1c(Cl)cncc1Cl)c1ccc(OC(F)F)c(OCC2CC2)c1` [ROFLUMILAST], the IC50 in assay [6] came out at 4.3 nM. The inhibition in vivo at 10 mg/kg in assay [8] and in assay [12] was 73.2% throughout. The inhibition in vivo at 3 mg/kg in assay [11] was 59.2%.
For the compound `CCOC(=O)c1cccc(-c2csc(-c3ccc(OC)c4oc5ccccc5c34)n2)n1`, the inhibition in assay [1] is 5.8%; in assay [2] it was 15.6%.
